Measured values published in ChEMBL document CHEMBL1122419, “alpha-Adrenergic activities of some substituted 2-(aminomethyl)imidazolines” (J Med Chem, 1983).

What was measured:
[1] = target: T1, Adrenergic receptor alpha-1 (Rattus norvegicus, UniProt P15823+P23944+P43140); test: Agonist activity against alpha-1 adrenergic receptor from rat vas deferens; assay type: functional
T1 sequence (P15823 whole entry): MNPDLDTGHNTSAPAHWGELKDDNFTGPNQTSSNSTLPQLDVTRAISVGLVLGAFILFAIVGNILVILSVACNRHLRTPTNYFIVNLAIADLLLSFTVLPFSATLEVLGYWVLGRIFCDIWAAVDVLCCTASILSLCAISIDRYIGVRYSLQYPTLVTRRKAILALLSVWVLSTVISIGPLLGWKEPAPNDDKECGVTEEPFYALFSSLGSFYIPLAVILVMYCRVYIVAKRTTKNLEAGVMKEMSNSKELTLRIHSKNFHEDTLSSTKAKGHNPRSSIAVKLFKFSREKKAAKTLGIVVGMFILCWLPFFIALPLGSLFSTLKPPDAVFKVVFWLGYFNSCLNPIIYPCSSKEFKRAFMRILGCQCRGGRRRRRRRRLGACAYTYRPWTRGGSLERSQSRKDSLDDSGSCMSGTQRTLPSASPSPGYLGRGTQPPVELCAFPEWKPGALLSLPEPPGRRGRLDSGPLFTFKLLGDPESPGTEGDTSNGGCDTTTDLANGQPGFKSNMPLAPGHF
T1 sequence (P23944 whole entry): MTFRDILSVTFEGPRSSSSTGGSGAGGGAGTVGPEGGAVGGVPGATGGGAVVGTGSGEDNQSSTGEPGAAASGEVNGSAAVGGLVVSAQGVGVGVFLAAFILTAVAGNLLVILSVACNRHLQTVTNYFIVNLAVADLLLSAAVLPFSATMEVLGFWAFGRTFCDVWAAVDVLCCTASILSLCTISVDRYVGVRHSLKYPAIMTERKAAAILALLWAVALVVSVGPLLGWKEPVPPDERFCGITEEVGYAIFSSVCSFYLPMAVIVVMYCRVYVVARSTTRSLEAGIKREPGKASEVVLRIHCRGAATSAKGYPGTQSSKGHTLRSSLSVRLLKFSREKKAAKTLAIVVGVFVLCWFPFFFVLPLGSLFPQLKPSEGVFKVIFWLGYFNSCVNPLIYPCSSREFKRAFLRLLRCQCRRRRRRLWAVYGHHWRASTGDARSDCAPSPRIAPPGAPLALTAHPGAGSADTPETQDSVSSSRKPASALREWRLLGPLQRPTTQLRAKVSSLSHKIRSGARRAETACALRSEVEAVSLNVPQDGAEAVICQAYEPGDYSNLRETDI
T1 sequence (P43140 whole entry): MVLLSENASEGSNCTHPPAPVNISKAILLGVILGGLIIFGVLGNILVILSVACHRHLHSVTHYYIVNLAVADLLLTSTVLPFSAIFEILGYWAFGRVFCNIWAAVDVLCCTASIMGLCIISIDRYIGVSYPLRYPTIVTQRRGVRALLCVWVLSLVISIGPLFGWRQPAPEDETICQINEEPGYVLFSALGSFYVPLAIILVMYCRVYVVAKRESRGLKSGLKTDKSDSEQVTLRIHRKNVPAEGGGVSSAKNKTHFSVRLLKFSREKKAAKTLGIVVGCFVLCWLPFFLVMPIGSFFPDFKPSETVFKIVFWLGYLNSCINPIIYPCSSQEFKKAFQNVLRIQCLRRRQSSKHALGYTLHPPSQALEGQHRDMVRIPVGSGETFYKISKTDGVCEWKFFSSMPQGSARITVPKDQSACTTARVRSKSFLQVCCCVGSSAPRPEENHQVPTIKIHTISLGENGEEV

[2] = target: T2, Alpha-2A adrenergic receptor (Bos taurus, UniProt Q28838); test: Binding affinity against alpha-2 adrenergic receptor from calf cerebral cortex, using [3H]clonidine as the radioligand; assay type: tissue-based
T2 sequence (Q28838 whole entry): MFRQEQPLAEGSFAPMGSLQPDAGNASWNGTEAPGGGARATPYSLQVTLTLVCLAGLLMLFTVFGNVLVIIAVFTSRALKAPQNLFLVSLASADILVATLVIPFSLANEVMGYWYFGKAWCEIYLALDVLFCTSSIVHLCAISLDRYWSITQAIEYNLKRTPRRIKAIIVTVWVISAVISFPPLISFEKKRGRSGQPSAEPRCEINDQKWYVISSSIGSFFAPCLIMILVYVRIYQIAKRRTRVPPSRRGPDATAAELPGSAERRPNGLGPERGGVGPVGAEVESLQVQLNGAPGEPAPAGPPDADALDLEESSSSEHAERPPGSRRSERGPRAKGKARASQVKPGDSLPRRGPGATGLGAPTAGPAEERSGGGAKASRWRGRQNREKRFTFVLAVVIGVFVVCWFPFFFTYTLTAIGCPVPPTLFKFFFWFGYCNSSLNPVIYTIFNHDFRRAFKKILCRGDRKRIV

[3] = target: T3, Adrenergic receptor alpha-2 (Rattus norvegicus, UniProt P22086+P19328+P22909); test: Agonistic activity against alpha alpha-2 adrenergic receptor in isolated, field -simulated vas deferens from rats; assay type: functional
T3 sequence (P22086 whole entry): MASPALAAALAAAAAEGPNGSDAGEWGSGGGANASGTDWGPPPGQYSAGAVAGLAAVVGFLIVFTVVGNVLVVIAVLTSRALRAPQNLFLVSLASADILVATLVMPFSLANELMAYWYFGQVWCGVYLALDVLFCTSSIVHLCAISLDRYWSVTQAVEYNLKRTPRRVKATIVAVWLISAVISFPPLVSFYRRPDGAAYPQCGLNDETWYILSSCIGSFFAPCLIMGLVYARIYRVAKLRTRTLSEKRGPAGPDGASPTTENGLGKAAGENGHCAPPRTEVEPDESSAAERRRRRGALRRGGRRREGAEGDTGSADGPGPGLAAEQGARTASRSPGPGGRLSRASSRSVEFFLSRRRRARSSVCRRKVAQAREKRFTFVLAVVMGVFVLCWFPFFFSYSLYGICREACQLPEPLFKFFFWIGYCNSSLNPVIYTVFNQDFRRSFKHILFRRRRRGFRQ
T3 sequence (P19328 whole entry): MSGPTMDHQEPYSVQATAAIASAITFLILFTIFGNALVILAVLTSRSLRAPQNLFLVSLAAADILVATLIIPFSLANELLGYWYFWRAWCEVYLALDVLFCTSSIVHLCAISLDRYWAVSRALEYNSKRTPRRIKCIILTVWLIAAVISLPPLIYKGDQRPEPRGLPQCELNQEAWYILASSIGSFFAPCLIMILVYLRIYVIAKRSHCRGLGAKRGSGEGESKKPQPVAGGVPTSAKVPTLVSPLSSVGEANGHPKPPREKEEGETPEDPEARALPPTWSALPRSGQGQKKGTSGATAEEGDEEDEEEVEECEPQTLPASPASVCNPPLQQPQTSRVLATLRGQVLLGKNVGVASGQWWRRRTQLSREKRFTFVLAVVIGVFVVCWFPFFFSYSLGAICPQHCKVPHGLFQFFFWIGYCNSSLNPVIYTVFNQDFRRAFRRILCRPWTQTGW
T3 sequence (P22909 whole entry): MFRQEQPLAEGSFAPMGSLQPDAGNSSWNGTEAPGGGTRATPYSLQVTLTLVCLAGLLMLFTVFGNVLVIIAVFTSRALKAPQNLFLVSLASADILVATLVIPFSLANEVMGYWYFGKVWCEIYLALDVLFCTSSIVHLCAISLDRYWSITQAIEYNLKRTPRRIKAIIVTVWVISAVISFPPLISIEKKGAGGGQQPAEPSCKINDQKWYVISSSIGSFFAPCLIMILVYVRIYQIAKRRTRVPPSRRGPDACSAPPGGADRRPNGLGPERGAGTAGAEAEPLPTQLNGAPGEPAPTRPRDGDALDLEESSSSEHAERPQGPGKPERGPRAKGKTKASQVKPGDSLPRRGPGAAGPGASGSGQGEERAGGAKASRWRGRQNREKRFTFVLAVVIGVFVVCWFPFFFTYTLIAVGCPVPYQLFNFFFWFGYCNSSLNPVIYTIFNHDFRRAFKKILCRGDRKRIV

[4] = target: Adrenergic receptor alpha-2 (Rattus norvegicus) (UniProt P22086+P19328+P22909); test: Clonidine antagonistic activity against alpha-2 adrenergic receptor in isolated, field -simulated vas deferens from rats; assay type: functional
How it was run: (§1)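 Field-stimulated vas deferens from Sprague-Dawley rats (250-350 g). pA2 estimated from one or two test-compound concentrations, with at least three tissues per concentration. Agonist challenged was clonidine for α2 and methoxamine for α1.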

[5] = target: T3, Adrenergic receptor alpha-2; test: Agonistic activity against alpha-2 adrenergic receptor in isolated, field -simulated vas deferens from rats; assay type: functional
How it was run: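 Field-stimulated vas deferens from Sprague-Dawley rats (250-350 g), pretreated with prazosin (78 nM). α2 agonism scored as inhibition of stimulation-induced contractions. […] Agonist activity confirmed by complete reversal of the inhibition by rauwolscine (280 nM).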

[6] = target: T1, Adrenergic receptor alpha-1; test: Methoxamine antagonistic activity against alpha-1 adrenergic receptor in isolated, field -simulated vas deferens from rats; assay type: functional, tissue-based; how it was run: as §1

Compound	EC50 [1] [nM]	Ki [2] [nM]	EC50 [3] [nM]	pA2 [4]	EC50 [5] [nM]	pA2 [6]
Oc1cccc(NCC2=NCCN2)c1	61	7.1	74	–	–	–
Clc1ccccc1NCC1=NCCN1	50	–	–	–	53	–
Cc1ccc(N(CC2=NCCN2)C2CCCCC2)cc1	> 1000	70	> 1000	6.5	–	6
Cc1ccc(NCC2=NCCN2)cc1	340	14	> 2000	5.6	–	–
CCN(CC1=NCCN1)c1ccc(C)cc1	1600	14	> 1000	7.1	–	–

More lines, now with the values ahead:

EC50 [1] [nM]	Ki [2] [nM]	EC50 [3] [nM]	pA2 [4]	EC50 [5] [nM]	pA2 [6]	Compound
–	–	–	7.8	–	–	Cc1ccc(N(CC2=NCCN2)c2cccc(O)c2)cc1
> 1000	–	> 1000	7.5	–	7.6	Cc1ccc(N(CC2=NCCN2)c2ccccc2)cc1
300	3.3	> 2000	7	–	–	Cc1ccc(N(C)CC2=NCCN2)cc1
